bIAP activator: intestinal alkaline phosphatase (bovine) activation. 0.17% of 200,000 active. activation factor at 20 µM. purified bovine IAP, CDP-star luminescence, 30 min; stronger effect = higher value; fold of DMSO-control signal, blank-subtracted. AID 1016;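 active = activation factor of 2 or more at 20 µM, a signal rise over negative controls twice the positive control's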
mIAP activ: increases mouse intestinal alkaline phosphatase activity; muIAP, CDP-Star luminescence, 30 min; stronger effect = higher value; 1 = vehicle-only enzyme signal, 0 = enzyme-free wells; activation factor at 10 µM; 0.24% of 330,000 active; AID 2805;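 active = activation factor of at least 2 at 20 µM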
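also added = chemiluminescent substrate CDP-Star | test system = mouse IAP enzyme | signal = chemiluminescence readout | compound = DMSO-dissolved test compounds | incubation = 30 min at room temperature | benchmarks = DMSO wells, no-enzyme wells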
hIAP inh: blocks human intestinal alkaline phosphatase. P09923. inhibition, % at 10 µM. 0.12% of 330,000 active. purified IAP, CDP-Star luminescence, 30 min;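 active = inhibition reaching a set limit with compound at 10 µM in the primary screen, cut at about 35% in these data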
Target sequence (P09923 whole entry, looked up): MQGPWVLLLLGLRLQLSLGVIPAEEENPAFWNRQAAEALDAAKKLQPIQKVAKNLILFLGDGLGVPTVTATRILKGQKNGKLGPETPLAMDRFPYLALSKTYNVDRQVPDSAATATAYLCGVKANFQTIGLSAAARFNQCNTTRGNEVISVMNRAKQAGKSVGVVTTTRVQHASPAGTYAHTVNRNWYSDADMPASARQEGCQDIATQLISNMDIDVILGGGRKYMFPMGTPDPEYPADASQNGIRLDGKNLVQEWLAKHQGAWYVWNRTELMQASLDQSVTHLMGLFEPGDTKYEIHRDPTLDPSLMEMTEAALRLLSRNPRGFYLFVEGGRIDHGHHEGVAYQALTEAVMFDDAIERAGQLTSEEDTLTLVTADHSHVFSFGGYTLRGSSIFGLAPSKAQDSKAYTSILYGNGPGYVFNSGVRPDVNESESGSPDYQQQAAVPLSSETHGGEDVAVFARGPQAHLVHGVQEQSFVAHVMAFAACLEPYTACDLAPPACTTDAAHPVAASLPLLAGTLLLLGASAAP
bIAP inhibitor: intestinal alkaline phosphatase (bovine) inhibition; 190,000 tested, under 10 active; AID 1019; purified bovine IAP, CDP-star luminescence, 30 min; inhibition, % at 20 µM;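 active = over 50% inhibition of intestinal alkaline phosphatase at 20 µM in the single-dose screen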
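Incubation: 30 min reaction at room temperature / Material: purified bovine intestinal alkaline phosphatase (IAP) enzyme / Input: enzyme at 1/65,000,000 dilution / Dosing: 20 µM single dose / Signal: CDP-star luminescence signal / Reagent: CDP-star chemiluminescent phosphatase substrate, 30 µM final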
mIAP inh: blocks mouse intestinal alkaline phosphatase; purified mouse IAP, CDP-Star luminescence, 30 min; inhibition, % at 10 µM; 0.2% of 330,000 active; AID 2806;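 active = inhibition of at least 40% at 10 µM in the primary screen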
hIAP act: increases human intestinal alkaline phosphatase activity; P09923; purified human IAP, CDP-Star luminescence, 30 min; stronger effect = higher value; 1 = vehicle-only enzyme, 0 = enzyme-free background; activation factor at 10 µM; 0.16% of 330,000 active;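 active = activation factor of the enzyme at least 2-fold when tested at 20 µM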
hIAP act conf: human IAP activation confirmation. shares compounds with hIAP act. 10% of 880 active. AID 434926. activation (%Activity, negative = activation), % at 8.3 µM. purified IAP, CDP-Star luminescence, 30 min; stronger effect = lower value;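 active = at least twofold enzyme activation in any of six single-dose repeats, which the averaged readout prints as negative percent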
mIAP inh conf: mouse IAP inhibition confirmation | AID 434971 | inhibition, % at 10 µM | shares compounds with mIAP inh | purified mouse IAP, CDP-Star luminescence, 30 min | 4.7% of 11,000 active;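 active = inhibition of at least 40% at 10 µM in either of the two replicates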
Large screens that a line does not name were inactive (follow-up assays come after a bar, where shown). Shown are actives, neighbours in structure and some others; about 0.79% of the full set was active somewhere.

Cc1ccc(NC(=O)CCN2CCOCC2)cc1C	none (no result: bIAP activator, bIAP inhibitor)
C/C(=N\NC(=O)c1cc(O)cc(O)c1)c1ccc(NC(=O)Cc2ccccc2)cc1	mIAP inh 50 (no result: bIAP activator, bIAP inhibitor) | mIAP inh conf 57
O=C(Nc1cc(-c2ccccc2)[nH]n1)c1ccccc1F	none (no result: bIAP activator, bIAP inhibitor)
C#CCOCCOCCOCCNc1nc(N2CCN(C(=O)CCCCCCCCCCNC(=O)[C@H](CCCCN)n3cc(C)nn3)CC2)nc(N2CCN(C(=O)CCCCCCCCCCNC(=O)[C@@H]([C@H](C)CC)n3cc(CCCCCN)nn3)CC2)n1	mIAP activ 3 (no result: bIAP activator, bIAP inhibitor) | mIAP inh conf inactive
CCCCOc1[nH]c2nc(-c3ccco3)n(Cc3ccco3)c(=N)c2c1C#N	mIAP inh 63 | mIAP inh conf 68
COc1cc(NC(=O)NCC2CCN(Cc3ccccc3Cl)CC2)cc(OC)c1OC	mIAP activ 4, hIAP act 2.6 (no result: bIAP activator, bIAP inhibitor) | hIAP act conf -142 | mIAP inh conf inactive
N#C/C(=C/c1ccco1)C(N)=S	mIAP inh 47 (no result: bIAP activator, bIAP inhibitor) | mIAP inh conf 56
Cc1nonc1C(=O)N/N=C/c1ccc(O)c(O)c1	mIAP inh 42 | mIAP inh conf 41
Cc1cc(NC(=O)Cn2nc(C(=O)O)c3ccccc3c2=O)c([N+](=O)[O-])cc1C	none (no result: bIAP activator, bIAP inhibitor)
CCOC(=O)C1(CCCc2ccccc2)CCN(CC(O)CO)CC1 (configuration not stated)	none
COCc1ccc(CN2CCC(C(=O)Nc3cccc(-c4cccc(Cl)c4)c3)CC2)o1	mIAP activ 2.7 (no result: bIAP activator, bIAP inhibitor) | mIAP inh conf inactive
CN(C)CCOC(=O)c1ccc2c(c1)S(=O)(=O)c1ccccc1C2=O	none (no result: bIAP activator, bIAP inhibitor)
CNc1nnc(-c2cc3ccccc3oc2=O)s1	hIAP inh 73.3, mIAP inh 57.8 (no result: bIAP inhibitor) | hIAP act conf inactive | mIAP inh conf 66.4
Cc1ccc2[nH]c(=O)c(C(c3nnnn3Cc3ccccc3)N3CCc4ccccc43)cc2c1 (configuration not stated)	mIAP inh 55.2 | mIAP inh conf 64.3
CCS(=O)(=O)N1CCC(C(=O)Nc2cccc(F)c2)CC1	none (no result: bIAP activator, bIAP inhibitor)
CCN(CC)S(=O)(=O)c1cccc(NC(=O)CC2CCCC2)c1	none (no result: bIAP activator, bIAP inhibitor)
CC(=O)Nc1ccc(S(=O)(=O)N2CCN(S(=O)(=O)N3CCOCC3)CC2)cc1	none (no result: bIAP activator, bIAP inhibitor)
CCC(C(=O)Nc1ccon1)c1ccccc1 (configuration not stated)	none (no result: bIAP activator, bIAP inhibitor)
CCn1nc(C)c(CN2CCC(C(=O)Nc3cccc(-c4cccc(Cl)c4)c3)CC2)c1C	mIAP activ 8.2, hIAP act 8.7 (no result: bIAP activator, bIAP inhibitor) | hIAP act conf inactive | mIAP inh conf inactive
CC(=O)Nc1ccc(NC(=O)Nc2ccc3c(c2)N(C)C(=O)CS3)cc1	none
COc1ccccc1NS(=O)(=O)c1cc(NC(=O)Nc2cccc(C)c2)ccc1N1CCCCC1	mIAP activ 5.6 | mIAP inh conf inactive
COc1ccc(C(=O)NCC(=O)OCc2ccccc2F)cc1	none
CCc1ccc(-c2cc(C(=O)N/N=C/c3ccco3)[nH]n2)cc1	none
Cc1ccc([N+](=O)[O-])cc1S(=O)(=O)Nc1ccc(O)c(Sc2ncn[nH]2)c1	hIAP inh 73, mIAP inh 73 (no result: bIAP activator, bIAP inhibitor) | hIAP act conf inactive | mIAP inh conf 89
Cc1nnc(SC(C)C(=O)NC2CCCCC2C)s1 (configuration not stated)	none (no result: bIAP activator, bIAP inhibitor)
Nc1c(/C=C2/C=CC(=O)C(O)=C2)c(=O)nc2sc(CC(=O)N3CCCC3)nn12	hIAP inh 48, mIAP inh 58 (no result: bIAP activator, bIAP inhibitor) | hIAP act conf inactive | mIAP inh conf 78
O=c1cc(-c2ccc(O)cc2)oc2c1ccc1ccccc12	none (no result: bIAP activator, bIAP inhibitor)
CCN1/C(=C/C=C/c2sc3ccccc3[n+]2CC)Sc2ccccc21	hIAP inh 37.4, mIAP inh 48.3 (no result: bIAP activator, bIAP inhibitor) | hIAP act conf inactive | mIAP inh conf 50.9
O=C(NCCc1ccccc1)c1nc(-c2cccs2)no1	none
CCN(CC(=O)Nc1ccccc1C(F)(F)F)C(=O)c1ccc(N2CCCC2=O)cc1	none (no result: bIAP activator, bIAP inhibitor)
CCOC(=O)c1sc(N=NC2=C(O)CC(C)(C)CC2=O)c(C(=O)OCC)c1C	mIAP activ 4 | mIAP inh conf inactive
O=C(CN1CCN(C(=O)c2ccco2)CC1)Nc1ccccc1	none (no result: bIAP activator, bIAP inhibitor)
CCn1ncc(CN2CCC(C(=O)Nc3cccc(-c4cccc(F)c4)c3)CC2)c1C	mIAP activ 3.5, hIAP act 4 (no result: bIAP activator, bIAP inhibitor) | hIAP act conf inactive | mIAP inh conf inactive
COc1ccc(S(=O)(=O)N2CCN(CC(=O)Nc3c(C)n[nH]c3C)CC2)cc1OC	none (no result: bIAP activator, bIAP inhibitor)
C#CCOCCOCCOCCNc1nc(N2CCN(C(=O)CCCCCCCCCCNC(=O)[C@H](CO)n3cc(CCCSC)nn3)CC2)nc(N2CCN(C(=O)CCCCCCCCCCNC(=O)[C@H](CCCCN)n3cc(C[C@@H](C)CC)nn3)CC2)n1	mIAP activ 2.3 (no result: bIAP activator, bIAP inhibitor) | mIAP inh conf inactive
CNC[C@@H]1Oc2ccc(NC(=O)Nc3cccc4ccccc34)cc2C(=O)N([C@@H](C)CO)C[C@@H]1C	mIAP activ 4.3 (no result: bIAP activator, bIAP inhibitor) | mIAP inh conf inactive
Cc1ccc(NC(=O)CSc2nnc(-c3ccco3)c(-c3ccco3)n2)cc1	mIAP inh 64 | mIAP inh conf 60
CC1=C(C#N)C(=O)NC(=O)/C1=C/c1ccc(-c2ccc(S(N)(=O)=O)cc2)o1	mIAP inh 54 | mIAP inh conf 70
O=c1c(O[C@H]2O[C@@H](CO)[C@H](O)[C@@H](O)[C@@H]2O)c(-c2ccc(O)cc2)oc2cc(O)cc(O)c12	none (no result: bIAP activator, bIAP inhibitor)
CC1C(=O)NN=C1C(=O)N/N=C\c1ccc(O)cc1O (configuration not stated)	mIAP inh 65.1, hIAP act 2.49 | hIAP act conf -78.7 | mIAP inh conf 60.2

Compound activity: PubChem, Sanford-Burnham Center for Chemical Genomics
